Reference: ChEMBL document CHEMBL4513216, “Probing the Open Global Health Chemical Diversity Library for Multistage-Active Starting Points for Next-Generation Antimalarials” (ACS Infect Dis, 2020)

Experiment: Toxicity liver stage against HepG2, at 10uM
Assay type: cell-based
Set-up: test concentration 10 uM, cell line HepG2-A16-CD81EGFP
Settings: human, HepG2-A16-CD81EGFP cells; read-out: INHIBITION
Method in brief: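 Uninfected HepG2-A16-CD81EGFP cells, 3 × 10^3 per well, 1536-well, plated on prespotted compound at 10 μM final, parasite-free screening media added to match infected plates; puromycin 10 μM positive, DMSO 0.5% negative; run in parallel with 48 h PbLuc assay at 37 °C, 5% CO2; viability by CellTiter-Glo luminescence, normalized to controls.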

Row | Compound | cytotoxicity at 10 µM
1 | Cc1ccc(C(=O)N2C[C@@H]3[C@@H](C2)OCC(=O)N3Cc2cccnc2)o1 | 3.8%
2 | CCOc1ccc(CN2CCNC(C(=O)NC3CC3)C2)cc1CO (stereo not given) | 2.95%
3 | CC(=O)NC1CCCN(c2nc3ccccc3cc2CO)C1 (stereo not given) | -50.1%
4 | COCCC(=O)N1CCC(c2nnc(-c3ccsc3)o2)CC1 | 9.09%
5 | CN(Cc1ccc(C#N)cc1)Cn1nccc1-c1cccnc1 | 8.4%
6 | O=S(=O)(NCC1COCCO1)c1ccc(C2CCCCC2)cc1 (stereo not given) | 27.5%
7 | CCOCCN1CCN(c2ccc(CN(C)C)cn2)CC1 | -4.11%
8 | Cc1ccc(CN2CCN(c3ncnc4[nH]cnc34)CC2CCO)cc1 (stereo not given) | 28%
9 | CCN(CC)S(=O)(=O)N1CCC(c2nccn2Cc2ccccn2)CC1 | 0.136%
10 | Cc1ccc(C(=O)N2CCN(C(=O)C(C)n3ccnc3)CC2)cc1F (stereo not given) | 3.72%
11 | O=C(NC[C@H]1C[C@@H]2CCN1C[C@@H]2CN1CCCCC1)Nc1ccsc1 | -1.31%
12 | Cc1ccc(NC(=O)C(C)N2CCCN(c3nccs3)CC2)c(C)c1 (stereo not given) | 2.72%
13 | CCC(O)CN1CCN(C(=O)c2ccn(-c3ccccc3)n2)CC1 (stereo not given) | -9.33%
14 | COCC(=O)N1CC(c2n[nH]cc2C)C1 | -2.76%
15 | O=S(=O)(C1CC1)N1CCOCC2(CN(c3ncccn3)CCO2)C1 (stereo not given) | 6.37%
16 | Cc1nnc(CN2CCCC2c2ccc(C(C)(C)C)cc2)o1 (stereo not given) | -8.48%
17 | CCc1noc(CN2CCN(C(=O)COC)CC2)n1 | -8.09%
18 | CN(C)C(=O)[C@H]1C[C@H]2OCC[C@H]2N(Cc2ccc3c(c2)OCO3)C1 | -71.3%
19 | CC(=O)c1ccc(NC(=O)NC(C)c2ccc3c(c2)CC(=O)N3)cc1 (stereo not given) | -8.03%
20 | O=C1CC(NS(=O)(=O)N2CCOCC2)CN1Cc1ccc(F)cc1 (stereo not given) | -11%
21 | Cc1nc(CN2CCC(CNC(=O)C3CCOC3)CC2)oc1C (stereo not given) | 0.0966%
22 | O=C(N1CCOCC1)N1CCc2[nH]nc(COc3cccc(Cl)c3)c2C1 | -42.2%
23 | CCCc1cc(NC2CCc3nc(CC)nn3C2)n2ncnc2n1 (stereo not given) | -16.3%
24 | O=C(CCCc1cn[nH]c1)N1C[C@@H](CN2CCCCCC2)[C@@H](CO)C1 | 1.52%
25 | COCC1Cn2nnc(-c3cnn(C)c3)c2CN1Cc1ccoc1 (stereo not given) | 6.44%
26 | CC(CN1CCCCCC1)NCc1cc(-c2ccco2)on1 (stereo not given) | 1.56%
27 | Cc1cccc(CSc2nnc(C)n2CC(N)=O)c1 | -4.46%
28 | CC(c1cccc(-c2cn(Cc3ccoc3)nn2)c1)N(C)C (stereo not given) | 1.35%

Row | Compound | cytotoxicity at 10 µM
29 | Cc1cc(N2CCC(N(C)C(=O)c3ccccc3)CC2)nc(C)n1 | -4.69%
30 | CC(C)[C@@H]1CN(S(=O)(=O)c2cccc(C(=O)O)c2)C[C@H]1N(C)C | -39.1%
31 | N#CC1(C(=O)NCc2ccc(F)cc2)CCCC1 | 7.57%
32 | Cc1nn(C)c(Cl)c1S(=O)(=O)N(C)C | 3.66%
33 | COCCO[C@@H]1C[C@H]2CN(C(=O)c3cccnc3)CCN2C1 | -4.58%
34 | O=C1N(CCc2ccccc2)CCCC1(O)CNCc1ccc(F)cc1 (stereo not given) | -1.24%
35 | Cc1ccc(C(=O)N2C[C@H]3CCCC(OCc4cccnc4)[C@H]3C2)cn1 (stereo not given in full) | 4.93%
36 | CC(C)NC(=O)Nc1ccc(-c2nc3c([nH]2)CCNC3)cc1 | -3.5%
37 | O=C1NCCCc2[nH]c(-c3nc(C4CC4)no3)nc21 | -5.74%
38 | CCC(NC(=O)CN(C)Cc1ccc(C)o1)c1ccc(C)cc1 (stereo not given) | 3.97%
39 | Cc1ccc2c(c1)c(C)cc(=O)n2CCC(=O)O | -5.6%
40 | CCN(C)C(=O)NCC1(CN2CCOCC2)CCCCC1 | -5.18%
41 | COc1ccccc1CCNC(=O)CNC1CCc2nc(C)nn2C1 (stereo not given) | -12.3%
42 | O=C(Cn1cccnc1=O)NC(Cc1cccs1)c1ccccn1 (stereo not given) | -2.03%
43 | Cc1ccccc1-n1ncc(C(=O)N2CCCC2c2cnn(C)c2)c1C (stereo not given) | -4.84%
44 | CC(NCc1ccc(C(C)(C)C)cc1)c1ccc(S(C)(=O)=O)cc1 (stereo not given) | 14.5%
45 | Fc1cnc(N2CCCn3c(nnc3Cn3ccnc3)C2)nc1 | -140%
46 | COCCN1CCC2(COCc3c(C)nc(N(C)C)nc32)C1 (stereo not given) | -132%
47 | Cc1nc(C)n(C2CCCN(C(=O)c3ccc4[nH]nnc4c3)C2)n1 (stereo not given) | -13.9%
48 | Cc1ccc(N2CC[C@H]3O[C@H](C(=O)NCc4ccco4)CC[C@H]32)nn1 | -71.9%
49 | Cc1nn(C)c(Cl)c1C1CCCN1C(=O)c1ccncc1 (stereo not given) | -11.2%
50 | O=C(Cc1ccc(Cl)cc1)N[C@@H]1CCC[C@@H](O)[C@@H]1O | 2.3%
51 | O=C(NCCNc1ncccn1)NCCSC(F)(F)F | 5.81%
52 | CC(C)C(C)N(Cc1ccccn1)Cc1ccco1 (stereo not given) | -1.99%
53 | Cc1ccnc(NCCCN2CCc3ccccc32)n1 | 0.979%
54 | COc1ccccc1C(=O)C1CCCN(c2cc(C#N)ccn2)C1 (stereo not given) | 7.56%
55 | O=C(NC1CC1)c1nc2c(s1)CCCN2c1ccccc1 | -157%
